Laboratory results from ChEMBL document CHEMBL2331302, “Selection of heptapeptides that bind helix 69 of bacterial 23S ribosomal RNA” (Bioorg Med Chem, 2013).
pKd: −log10 of the molar value. Blank lines part the entries; values can stand above or below the molecule they belong to. Calls of active or inactive are those of the source. No cut-off for these calls is given here.

Assays:
Escherichia coli [1] = experiment: Selectivity ratio of Kd for Escherichia coli H69-UUU RNA to Kd for wild type Escherichia coli H69 RNA
[2] = Binding affinity to Escherichia coli H69-UUU RNA at 4- charge state at pH 7 after 30 mins by ESI-MS analysis; settings: read-out: Kd(app)
How it was run: (§1)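 ESI-MS titration of free amidated peptide (0–120 μM) with 1–3 μM RNA (50 μL) in 150 mM ammonium acetate, pH 7.0 or 5.2, 25% 2-propanol. Summed peak areas of complexes (1:1, 1:2, Na+/K+ adducts) over free plus complexed RNA give fraction bound, either per charge state (4−, 5−) or all states. Apparent Kd comes from a quadratic fit, three independent experiments.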

[3] = Binding affinity to wild type Escherichia coli H69 RNA at 4- charge state at pH 5.2 after 30 mins by ESI-MS analysis; settings: read-out: Kd(app); how it was run: as §1
[4] = Selectivity ratio of apparent Kd for human H69 RNA at pH 7 to apparent Kd for wild type Escherichia coli H69 RNA at pH 7
How it was run: (§2)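 The ratio compares apparent Kd for each RNA with that for modified wild-type H69, both for 1:1 complexes from ESI-MS at pH 7.0. Conditions: 150 mM ammonium acetate, 25% 2-propanol, 1–3 μM RNA, 0–120 μM amidated peptide, fraction bound fitted by a quadratic equation.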

Escherichia coli [5] = experiment: Selectivity ratio of apparent Kd for Escherichia coli helix 31 at pH 7 to apparent Kd for wild type Escherichia coli H69 RNA at pH 7; how it was run: as §2
Escherichia coli [6] = experiment: Ratio of apparent Kd for wild type Escherichia coli H69-UUU RNA at 4- charge state at pH 5.2 to apparent Kd for wild type Escherichia coli H69-UUU RNA at 4- charge state at pH 7
How it was run: (§3)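 The ratio compares apparent Kd for the 4− charge-state 1:1 complex from ESI-MS titrations at pH 5.2 and pH 7.0. Conditions: 150 mM ammonium acetate, 25% 2-propanol, 1–3 μM RNA, 0–120 μM amidated peptide, quadratic fit.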

[7] = Binding affinity to Escherichia coli H69-2(pseudouridine)U RNA at 4- charge state at pH 7 after 30 mins by ESI-MS analysis; settings: read-out: Kd(app); how it was run: as §1
Escherichia coli [8] = experiment: Selectivity ratio of apparent Kd for Escherichia coli H69-pseudouridineUpseudouridine RNA at 4- charge state at pH 7 to apparent Kd for wild type Escherichia coli H69 RNA at 4- charge state at pH 7
[9] = Binding affinity to Escherichia coli H69-U2(pseudouridine) RNA at 4- charge state at pH 7 after 30 mins by ESI-MS analysis; settings: read-out: Kd(app); how it was run: as §1
Escherichia coli [10] = experiment: Selectivity ratio of apparent Kd for Escherichia coli H69-2(pseudouridine)U RNA at 4- charge state at pH 7 to apparent Kd for wild type Escherichia coli H69 RNA at 4- charge state at pH 7; how it was run: as §2
[11] = Binding affinity to human H69 RNA at pH 7 after 30 mins by ESI-MS analysis; settings: read-out: Kd(app); how it was run: as §1
[12] = Binding affinity to Escherichia coli A-site 16s rRNA at pH 7 after 30 mins by ESI-MS analysis; settings: read-out: Kd(app); how it was run: as §1
[13] = Binding affinity to Escherichia coli helix 31 at pH 7 after 30 mins by ESI-MS analysis; settings: read-out: Kd(app); how it was run: as §1
[14] = Binding affinity to Escherichia coli H69-UUU RNA at 4- charge state at pH 5.2 after 30 mins by ESI-MS analysis; settings: read-out: Kd(app); how it was run: as §1
[15] = Binding affinity to Escherichia coli H69-pseudouridineUpseudouridine RNA at 4- charge state at pH 7 after 30 mins by ESI-MS analysis; settings: read-out: Kd(app)
How it was run: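 ESI-MS on a tandem quadrupole instrument: 1–3 μM RNA with 0–120 μM amidated peptide in 150 mM ammonium acetate, pH 7.0, 25% 2-propanol. Summed peak areas of free RNA and 1:1 complex (with Na+/K+ adducts) at the 4− charge state were used to get the fraction bound. Apparent Kd came from a quadratic-equation non-linear fit. Three independent experiments were run.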

Escherichia coli [16] = experiment: Selectivity ratio of apparent Kd for Escherichia coli H69-U2(pseudouridine) RNA at 4- charge state at pH 7 to apparent Kd for wild type Escherichia coli H69 RNA at 4- charge state at pH 7; how it was run: as §2
Escherichia coli [17] = experiment: Ratio of apparent Kd for wild type Escherichia coli H69 RNA at 4- charge state at pH 5.2 to apparent Kd for wild type Escherichia coli H69 RNA at 4- charge state at pH 7; how it was run: as §3
Escherichia coli [18] = experiment: Selectivity ratio of apparent Kd for Escherichia coli A-site 16s rRNA at pH 7 to apparent Kd for wild type Escherichia coli H69 RNA at pH 7; how it was run: as §2
Escherichia coli [19] = experiment: Selectivity ratio of apparent Kd for Escherichia coli H69-UUU RNA at 4- charge state at pH 7 to apparent Kd for wild type Escherichia coli H69 RNA at 4- charge state at pH 7; how it was run: as §2
Homo sapiens [20] = species on record: Homo sapiens; experiment: Binding affinity to human 5'-fluorescein-tagged TAR RNA after 24 hrs by fluorescein-based bead assay
How it was run: (§4)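 TentaGel beads carrying peptide with a free N-terminus were blocked 3 h in SuperBlock (PBS, 0.05% Tween-20) and water-washed. About 10–12 beads were incubated with 15 μL of 1 μM 5′-fluorescein-labelled RNA in 10 mM HEPES for 24 h at 4 °C with shaking, repeated 4× with fresh RNA. Beads were water-washed and imaged by fluorescence microscopy. Peptide-free beads gave background.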

Homo sapiens [21] = species on record: Homo sapiens; experiment: Binding affinity to human 5'-fluorescein-tagged 18s RNA after 24 hrs by fluorescein-based bead assay; how it was run: as §4
Escherichia coli [22] = experiment: Binding affinity to wild type Escherichia coli Qdot-labeled H69 RNA after 16 hrs by fluorescein-based bead assay
How it was run: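 1 nM fluorescein-H69 was pre-incubated 1 h with 1 nM anti-fluorescein Qdot 655, then with beads for 16 h at 4 °C. Beads were washed, and red and green per-bead pixel intensities (1–255 scale) quantified against no-peptide beads.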

Escherichia coli [23] = experiment: Binding affinity to wild type Escherichia coli 5'-fluorescein-tagged H69 RNA after 24 hrs by fluorescein-based bead assay relative to control; how it was run: as §4

Molecule: NC[C@@H]1O[C@H](O[C@H]2[C@@H](O)[C@H](O[C@@H]3[C@@H](O)[C@H](N)C[C@H](N)[C@H]3O[C@H]3O[C@H](CO)[C@@H](O)[C@H](O)[C@H]3N)O[C@@H]2CO)[C@H](N)[C@@H](O)[C@@H]1O
Selectivity ratio (Escherichia coli [1]): 2

Molecule: H-NQVANHQ-NH2
pKd [2]: 4.72
pKd [3]: 4.47
Selectivity ratio [4]: 4
Selectivity ratio (Escherichia coli [5]): 3
Ratio (Escherichia coli [6]): 1.6
pKd [7]: 4.55
Selectivity ratio (Escherichia coli [8]): 2.3
pKd [9]: 4.55
Selectivity ratio (Escherichia coli [10]): 2.3
pKd [11]: 4.30
pKd [12]: 4.31
pKd [13]: 4.48
pKd [14]: 4.51
pKd [15]: 4.55
Selectivity ratio (Escherichia coli [16]): 2.3
Ratio (Escherichia coli [17]): 2.8
Selectivity ratio (Escherichia coli [18]): 4
Selectivity ratio (Escherichia coli [19]): 1.6

Activity (Homo sapiens [20]): inactive
Activity (Homo sapiens [21]): inactive
Activity (Escherichia coli [22]): Active
Activity (Escherichia coli [23]): Active
Molecule: H-NQVANHQ-OH

Activity (Homo sapiens [20]): Active
Activity (Escherichia coli [22]): Active
Activity (Escherichia coli [23]): Active
Molecule: H-STYTSVS-OH
